Test results published in PMC4076525 (The Journal of General Physiology, 2014).
Numbering of substitutions follows the chain as printed. Names and notes keep the numbering of the source.

Legend:
FepA = biological target: T1, FepA (Escherichia coli, UniProt P05825); conditions: ref Newton et al., 1999; Annamalai et al., 2004; cited from earlier work
T1 sequence (P05825 23-746): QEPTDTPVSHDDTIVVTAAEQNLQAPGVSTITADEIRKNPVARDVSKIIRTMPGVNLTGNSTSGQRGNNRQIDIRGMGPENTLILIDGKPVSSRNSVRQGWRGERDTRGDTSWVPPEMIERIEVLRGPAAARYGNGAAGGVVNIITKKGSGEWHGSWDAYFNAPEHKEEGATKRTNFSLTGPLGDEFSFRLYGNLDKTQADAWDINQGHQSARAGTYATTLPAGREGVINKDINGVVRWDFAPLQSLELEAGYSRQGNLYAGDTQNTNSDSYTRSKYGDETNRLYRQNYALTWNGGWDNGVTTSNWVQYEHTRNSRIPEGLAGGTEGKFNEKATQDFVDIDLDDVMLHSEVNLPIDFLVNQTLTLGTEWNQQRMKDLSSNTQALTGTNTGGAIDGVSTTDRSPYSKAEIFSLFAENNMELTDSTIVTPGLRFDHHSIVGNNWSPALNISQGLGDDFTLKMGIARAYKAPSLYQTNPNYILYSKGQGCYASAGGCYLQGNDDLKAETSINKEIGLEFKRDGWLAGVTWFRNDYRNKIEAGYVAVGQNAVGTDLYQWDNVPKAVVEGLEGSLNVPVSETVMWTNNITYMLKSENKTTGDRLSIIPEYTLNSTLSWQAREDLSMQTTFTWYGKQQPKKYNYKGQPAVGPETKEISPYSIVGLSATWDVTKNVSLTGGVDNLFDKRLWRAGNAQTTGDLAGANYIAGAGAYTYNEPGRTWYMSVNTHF

[1] = Extent of FeEnt-induced quenching of FM fluorescence in live cells; type: cell-based, Escherichia coli; conditions: 10 nM FeEnt, 2.5 × 10^7 cells/ml, FM-labeled mutants
Summary of the method: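 Hosts were tonB+ ΔfepA or ΔtonB ΔfepA E. coli expressing plasmid-borne Cys-substituted FepA, grown in iron-deficient MOPS medium to late log. 10^10 cells were labeled with 5 µM fluorescein-5-maleimide in 50 mM Na2HPO4, 0.9% NaCl, pH 6.5, for 5 min at 37°C. Labeling was quenched with β-mercaptoethanol, and cells were resuspended in PBS with 0.4% glucose. FeEnt was added to 2.5 × 10^7 cells in 3 ml, stirred at 2°C, with emission read at 520 nm.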

[2] = Fluorescence recovery after FeEnt quenching; type: cell-based, Escherichia coli; conditions: after FM modification
59FeEnt transport = type: cell-based, Escherichia coli; conditions: for 59FeEnt transport rate compared with wild-type FepA: before fluoresceination; for Vmax fold lower after fluoresceination: 59FeEnt uptake; for Transport rate relative to wild-type FepA: FM-modified, TonB-dependent uptake
Summary of the method: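 Cultures were grown in LB with antibiotics, then in iron-deficient MOPS medium to 10^9 cells/ml. Cells were assayed before and after labeling with 5 µM fluorescein-5-maleimide (pH 6.5 phosphate/NaCl buffer, 5 min, 37°C, β-mercaptoethanol stop). Uptake was measured in MOPS medium with 0.4% glucose at 37°C in 10-ml volumes. KM and Vmax came from an enzyme-kinetics equation fit per sample.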

[3] = Rapid-mixing stopped-flow FM quenching during FeEnt binding, live bacteria; parameters: species or system Escherichia coli; conditions: live bacteria expressing FepAT216C-FM
Summary of the method: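 Live, highly fluorescein-maleimide-labeled bacteria expressing the Cys-substituted FepA were rapid-mixed with FeEnt in a stopped-flow chamber, with emission quenching recorded at 520 nm. Rate constants, with standard errors, came from exponential decay fits (A(t) = A0e^−kt + offset). Half-times were calculated as −ln 0.5/k.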

[4] = 59FeEnt binding by cells expressing FepA Cys substitution mutants; parameters: species or system Escherichia coli; conditions: read-out: Binding >FM Kd, after modification with FM
Summary of the method: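 Cells were grown overnight at 37°C in LB with streptomycin (100 µg/ml) and chloramphenicol (20 µg/ml). They were subcultured 1% into iron-deficient MOPS medium and grown 5.5–6 h to 10^9 cells/ml, then labeled with 5 µM fluorescein-5-maleimide at pH 6.5 for 5 min at 37°C. Reactions were stopped with 100 mM β-mercaptoethanol. Binding ran at 0°C in 10-ml volumes, and Kd and capacity came from a bound-versus-total fit.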

[5] = Rapid-mixing stopped-flow FM quenching during FeEnt binding, OM fragments; parameters: species or system Escherichia coli; conditions: biphasic decay

O=C(N[C@H]1COC(=O)[C@@H](NC(=O)c2cccc([O-])c2[O-])COC(=O)[C@@H](NC(=O)c2cccc([O-])c2[O-])COC1=O)c1cccc([O-])c1[O-].[Fe+3] [FeEnt, ferric enterobactin]
FeEnt turnover number (FepA): ~0.03 s⁻¹

B1: S275C: E. coli FepA with Cys substitution at S275, surface loop 3 (protein, UniProt P05825 23-746, looked up, variant S275C)
Ferrienterobactin receptor: T1 sequence (P05825 23-746) with S275C
Quenching of FM emissions by FeEnt binding [1]: unaffected by FeEnt

B2: S490C (protein, UniProt P05825 23-746, looked up, variant S490C)
Ferrienterobactin receptor: T1 sequence (P05825 23-746) with S490C
Increase of fluorescence recovery time compared with S271C-FM [2]: 10 fold
59FeEnt transport rate compared with wild-type FepA (59FeEnt transport): about half that rate

B3: A322C-FM: FepA A322C labeled with fluorescein-5-maleimide (FM) (conjugate, UniProt P05825 23-746, looked up, variant A322C)
Ferrienterobactin receptor: T1 sequence (P05825 23-746) with A322C
modifications: fluorescein-5-maleimide label
Quenching of FM emissions by FeEnt binding [1]: similarly quenched
Vmax fold lower after fluoresceination (59FeEnt transport): 3–10 fold

B4: A698C (protein, UniProt P05825 23-746, looked up, variant A698C)
Ferrienterobactin receptor: T1 sequence (P05825 23-746) with A698C
Quenching of FM emissions by FeEnt binding [1]: > 60%

B5: A698C-FM: FepA A698C labeled with fluorescein-5-maleimide (FM) (conjugate, UniProt P05825 23-746, looked up, variant A698C)
Ferrienterobactin receptor: T1 sequence (P05825 23-746) with A698C
modifications: fluorescein-5-maleimide label
Transport rate relative to wild-type FepA (59FeEnt transport): 90%

B6: T550C-FM: FepA T550C labeled with fluorescein-5-maleimide (FM) (conjugate, UniProt P05825 23-746, looked up, variant T550C)
Ferrienterobactin receptor: T1 sequence (P05825 23-746) with T550C
modifications: fluorescein-5-maleimide label
Vmax fold lower after fluoresceination (59FeEnt transport): 3–10 fold

B7: T216C (protein, UniProt P05825 23-746, looked up, variant T216C)
Ferrienterobactin receptor: T1 sequence (P05825 23-746) with T216C
Quenching of FM emissions by FeEnt binding [1]: > 60%
k (SE), rate of FM quenching [3]: 1.08 (0.08) s^−1

B8: A383C-FM: FepA A383C labeled with fluorescein-5-maleimide (FM) (conjugate, UniProt P05825 23-746, looked up, variant A383C)
Ferrienterobactin receptor: T1 sequence (P05825 23-746) with A383C
modifications: fluorescein-5-maleimide label
Vmax fold lower after fluoresceination (59FeEnt transport): 3–10 fold

B9: A322C (protein, UniProt P05825 23-746, looked up, variant A322C)
Ferrienterobactin receptor: T1 sequence (P05825 23-746) with A322C
59FeEnt transport rate compared with wild-type FepA (59FeEnt transport): about half that rate

B10: fepA+: wild-type E. coli FepA, outer membrane ferric enterobactin transporter, expressed from pHSG575 plasmid (protein, UniProt P05825 23-746, looked up)
Ferrienterobactin receptor: T1 sequence (P05825 23-746)
Transport <FM Vmax (59FeEnt transport; 59FeEnt, 37°C, before modification with FM, listed as wild-type FepA): ~100 pMol/min/10^9 cells

B11: S271C-FM (conjugate, UniProt P05825 23-746, looked up, variant S271C)
Ferrienterobactin receptor: T1 sequence (P05825 23-746) with S271C
modifications: fluorescein-5-maleimide label
Transport rate relative to wild-type FepA (59FeEnt transport): 65%

B12: T550C (protein, UniProt P05825 23-746, looked up, variant T550C)
Ferrienterobactin receptor: T1 sequence (P05825 23-746) with T550C
Increase of fluorescence recovery time compared with S271C-FM [2]: 10 fold

B13: A383C (protein, UniProt P05825 23-746, looked up, variant A383C)
Ferrienterobactin receptor: T1 sequence (P05825 23-746) with A383C
Increase of fluorescence recovery time compared with S271C-FM [2]: 10 fold
59FeEnt transport rate compared with wild-type FepA (59FeEnt transport): about half that rate

B14: S490C-FM: FepA S490C labeled with fluorescein-5-maleimide (FM) (conjugate, UniProt P05825 23-746, looked up, variant S490C)
Ferrienterobactin receptor: T1 sequence (P05825 23-746) with S490C
modifications: fluorescein-5-maleimide label
Quenching of FM emissions by FeEnt binding [1]: 30%
Kd [4]: 90 nM
Vmax fold lower after fluoresceination (59FeEnt transport): 3–10 fold
Km (59FeEnt transport; read-out: Transport >FM KM, 59FeEnt, 37°C, after modification with FM): 0.057 µM

B15: S271C (protein, UniProt P05825 23-746, looked up, variant S271C)
Ferrienterobactin receptor: T1 sequence (P05825 23-746) with S271C
k (SE), second kinetic phase [5]: 0.31 (0.04) s^−1
